Fewer inactive variants are shown than the library holds.

To fix the notation:
B1: tRNA (parent)
chain: GUUCCGUUGGCGUAAUGGUAACGCGUCUCCCUCCUAAGGAGAAGACUGCGGGUUCGAGUCCCGUACGGAACG

In the data set the parent is B1. Put plainly: yeast fitness relative to wild type (ratio to wild type); higher = fitter; tRNA-Arg(CCU), competitive growth, 37 C, YPD. The gist of the method: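 Changes in genotype frequencies gave Darwinian fitness relative to wild type. Frequencies were read by 100-nucleotide paired-end sequencing of gene amplicons before and after pooled Saccharomyces cerevisiae strains, carrying tRNA-Arg(CCU) gene variants at the native locus, were competed in YPD at 37°C for 24 hours in six replicates. A genotype was kept only with ≥ 100 starting reads, and estimates < 0.5 were set to 0.5.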
As for GUUCCGUUGGCGUUAUGGUCACGCGUCUCCCUCCUAAGGAGAAGACUGCGGGUUCGAGACCCGUAAGGAACG, the yeast fitness was at most 0.5.

For the variant GUUCCGUUGGCGUUAUGGUAAAGCGUCACUCUCCUAAGGAGAAGACUGCGGGACCGAGUCCCGUACGGAACG, the yeast fitness was at most 0.5. The result for GUUCCGUUGGCGUUUUGGUAACGCGUCUCCCUCGUAAGGAGCAGACUGCGGGUUCGAGUCCCGUACGGAACG reads 0.537; that for GUUCCGUUGGCGUUAUGGUUACGCGUCUCCCUCCUAAGGAGAAGACUGUGGGUUCGAGUCCCGUACGGAACG, at most 0.5; that for GUUCCGUUGGCGUUAUGGUAACGCGUCUCCCUCCUAUGGAGAAGACUGCGGGUUCGAGUCCCGUGCGGAACG, at most 0.5. As to GUUCCGUUGGCGUUAUGGUAACGCGUCUCCCUCCUAAGGCGAAGACUGCGGGUUCGCGUCUCGUACGGAACG, the yeast fitness was at most 0.5.

Consider GUUCCGUUGGCGUGAUGGUAACGCGUCUCCCUCCUAAGGAGAAGACAGCGGGUUCAAGUCCCGUACGGAACG, for which the yeast fitness was determined as 0.724. For the variant GUUCCGUUGGCGUUAUGGUAACGCGUCUCCCUCCUAUGGAGAAGUCUGCGGGUUCGAGUCCCGUACGGAACG, the yeast fitness was at most 0.5.

In the case of GUUCCGUUGGCGUGAUGGUAACGCGUCUCCCUCCUAAGGAGAAGACCGCGGGUUCGAGUCCCGUACGGCACG, the yeast fitness was found to be 0.706. Turning to GUUCCGUUGGCGUUAUGGUAACGCGUCUCCCUCCUAAGGAGAAGACUGCGGGUUCGAGUCCCGUACGGUACG, the yeast fitness amounted to 0.702. As to GUUCCGUUGGCGUUGUGGUACCGCGUCUCCCUCCUAAGGAGAAGACUGCGGGUUCAAGUCCUGUUCGGAACG, the yeast fitness turned out to be 0.554. In the case of GUUCCGUUGGCGUUAUGGUAACGCGUCUCCCUCCUAAGGAGAUGGCUGCGGGCUCGAGUCCCGUACGGAACG, the yeast fitness was at most 0.5. On to GUUCCGUUGGCGUUAUGGUAACGCGUCUCCCUCCUAAGGAGAGGACUGCGGGUUCGAGGCCGAUACGGAACG, for which the yeast fitness is 0.558.

With GUUCCGUUGGCGUUAUGGUAACGCGUCUCCCUCCUAAGGAGAAGGCUGCGGGCUCGAGUCCCGUACGGAACG, the yeast fitness is at most 0.5.

Regarding GUUCCGUUGGCGUUAUGGUAACGCGUCUCCCUCCUAAGGAGAUGACUGCGGGUUGGAGUCCCGUACGGAACG, the yeast fitness was 0.511. For GUUCCGUUGGCGUUAUGGUAACGCGUCUCCCUCCUAAGGCGAAGACUGCGGGUUCGAGUCCAGUAUGGAACG, the yeast fitness was 0.603. In the case of GUUCCGUUGGCGUUAUGGUAACGCGUCUCCCUCCUAAGGAGAUGACUGCGGGUUCGAGUCCCGUACGGAACG, the yeast fitness was found to be 0.721. On to GUUCCGUUGGCGUUAUGGUACCGCGUCUCCCUCCUAAGGAGAAGACUGCGGGUGCGAGUCCCGUACGGAACG, for which the yeast fitness is at most 0.5. Regarding GUUCCGUUGGCGUUAUGGUAGCGCGUCUCCCUCCUAAGCAGAAGGCUGCGGGCUCGAGUCCCGUACGGAACG, the yeast fitness came out at 0.521. As for GUUCCGUUGGCGUUAUGGUAACGCGUCUCCCUCCUAAGGAGAAGACUGCGGGUUCGCGUGACGUACGGAACG, the yeast fitness came out at 0.601.

In the case of GUUCCGUUGGCGUUAUGGUAACGCGUCUCCCUCCUAAGGAGAAGACUGCGGGUUCGAGUCCCGUACGGUCCG, the yeast fitness was at most 0.5. With GUUCCGUUGGCGUUAUGGUAACGCGUCUCCCUCCUAUGGAGAAGACUGCGGGUUCGAGUCCCGUACGGAACG, the yeast fitness was at most 0.5. Consider GUUCCGUUGGCGUUAUGGUAAAGCGUCUCCCUCCUAAGGAGAGGACUGCGGGUUCGAGUCCCGUACGGAACG, for which the yeast fitness is at most 0.5. As for GUUCCGUUGGCGUUAUGGUAACGCGUCUCCCUCCUGAGGAGAAGACUGCGGGAUCGAGUCCCGUACGGAACG, the yeast fitness was at most 0.5. In the case of GUUCCGUUGGCGUUGUGGUAACGCGUCUCCAUCGUAAGGAGAAGACUGCGGGUUCGAGUCUCGUACGGAACG, the yeast fitness is at most 0.5. Take GUUCCGUUGGCGUUAUGGUAAGGCGUCUCCCUCCUAAGGAGCAGACUGCGGGUUCGAGUCCCGUAUGGAACG: the yeast fitness was at most 0.5. GUUCCGUUGGCGUUAUGGUAACGCGUCUCCCUCCUAAGGAGAAGACUGCGGGUUCGAGUCCCGUGGGGAACG: the yeast fitness came to 0.788. The result for GUUCCGUUGGCGUGAUGGUAACGCGUCUCCCUCCUAAGGAGAAGACUGCGGGUUCGAGACCCGUACGGAACG reads 0.894.

Take GUUCCGUUGGCGUUAUGGUAACGCGUCUCCCUCCUAAGGAGCAGACUGCGGAUUCCAGUCCCGUACGGAACG: the yeast fitness was at most 0.5. With GUUCCGUUGGCGUUCUGGUAACGCGUCUCCCUCCUAAGGAGAAGACUGCGGGUUCGAGUCCCGUACGGAACG, the yeast fitness came to 0.681. As for GUUCCGUUGGCGUUGUGGUAACGCGUCUCCCUCCUAAGGAGAAGACUGCGGGUUCGAGUCCCGUACGGAACG, the yeast fitness is 0.725. As to GUUCCGUUGGCGUUAUGGUAACGCGUCUCCCUCCUAAGGAGAAGCCUGCGGGUUCGAGUCCCGUACGGUACG, the yeast fitness was determined as 0.592.

On to GUUCCGUUGGCGUUAUGGUAACGCGUCUCCCUCCUAAGGAGCAGACUGCGGGUUCGAGUCCCGUACGGAACG, for which the yeast fitness amounted to 0.639. For GUUCCGUUGGCGUUAUGGUAGCGCGUCUCCCUCCUAAGCAGAAGGCUGCGGGUUCGAGUCCCCUACGGAACG, the yeast fitness was at most 0.5.

Consider GUUCCGUUGGCGUUCUGGUAACGCGUCUCCCUACUAAGCAGAAGACUGCGGGUUCGAGUCCCGUACGGAACG, for which the yeast fitness was at most 0.5. For GUUCCGUUGGCGUUAUGGUCACGCGUUUCCCUCCCAAGGAGAAGACUACGGGUUCGAGUCCAGUACGGAACG the value was at most 0.5; for GUUCCGUUGGCGUGAUGGUAACGCGUCUCCCUCCUAAGGAGAAGACUGCGGGUACGAGUCCCGUACGGUACG, at most 0.5; for GUUCCGUUGGCGUUAUGGUACCGCGUCUCCCUCCUAAGGAAAAGACUGCGGGUUCGAGUCCCGUACCGAACG, at most 0.5.

The record behind these values is the RNAGym collection of RNA variant scans (doi:10.1126/science.aae0568).
